Most compounds without a hit are left out; they make up all but 5.5% or so of the library.
STAT3 blocker: STAT3 signaling inhibition; U3A cells, IL-6 STAT3-luciferase reporter, luminescence; host cell line lacks STAT1; inhibition, % at 5.5 µM; 190,000 compounds, 0.89% hits; AID 862;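 active = inhibition above the mean inhibition across all screened compounds plus 3 SD, cut at about 44% in these data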;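 note: 0% = DMSO only wells and 100% = 100 µM nifuroxazide control wells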
Cl transport mod: modulators of human KCC2 chloride dependent transport; Q9H2X9; KCC2 cells, thallium flux FluoZin-2 fluorescence; B-score of Tl+ flux slope (higher = more flux/activation; lower = inhibition) at 10 µM; 190,000 compounds, 2.2% hits;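 active = thallium flux slope and its plate-corrected score both differing from the plate sample mean at a set confidence after two filtering rounds, in either direction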;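 note: slope of fluorescence scaled to starting intensity during 10 to 20 s after thallium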
Target sequence (Q9H2X9 whole entry, looked up): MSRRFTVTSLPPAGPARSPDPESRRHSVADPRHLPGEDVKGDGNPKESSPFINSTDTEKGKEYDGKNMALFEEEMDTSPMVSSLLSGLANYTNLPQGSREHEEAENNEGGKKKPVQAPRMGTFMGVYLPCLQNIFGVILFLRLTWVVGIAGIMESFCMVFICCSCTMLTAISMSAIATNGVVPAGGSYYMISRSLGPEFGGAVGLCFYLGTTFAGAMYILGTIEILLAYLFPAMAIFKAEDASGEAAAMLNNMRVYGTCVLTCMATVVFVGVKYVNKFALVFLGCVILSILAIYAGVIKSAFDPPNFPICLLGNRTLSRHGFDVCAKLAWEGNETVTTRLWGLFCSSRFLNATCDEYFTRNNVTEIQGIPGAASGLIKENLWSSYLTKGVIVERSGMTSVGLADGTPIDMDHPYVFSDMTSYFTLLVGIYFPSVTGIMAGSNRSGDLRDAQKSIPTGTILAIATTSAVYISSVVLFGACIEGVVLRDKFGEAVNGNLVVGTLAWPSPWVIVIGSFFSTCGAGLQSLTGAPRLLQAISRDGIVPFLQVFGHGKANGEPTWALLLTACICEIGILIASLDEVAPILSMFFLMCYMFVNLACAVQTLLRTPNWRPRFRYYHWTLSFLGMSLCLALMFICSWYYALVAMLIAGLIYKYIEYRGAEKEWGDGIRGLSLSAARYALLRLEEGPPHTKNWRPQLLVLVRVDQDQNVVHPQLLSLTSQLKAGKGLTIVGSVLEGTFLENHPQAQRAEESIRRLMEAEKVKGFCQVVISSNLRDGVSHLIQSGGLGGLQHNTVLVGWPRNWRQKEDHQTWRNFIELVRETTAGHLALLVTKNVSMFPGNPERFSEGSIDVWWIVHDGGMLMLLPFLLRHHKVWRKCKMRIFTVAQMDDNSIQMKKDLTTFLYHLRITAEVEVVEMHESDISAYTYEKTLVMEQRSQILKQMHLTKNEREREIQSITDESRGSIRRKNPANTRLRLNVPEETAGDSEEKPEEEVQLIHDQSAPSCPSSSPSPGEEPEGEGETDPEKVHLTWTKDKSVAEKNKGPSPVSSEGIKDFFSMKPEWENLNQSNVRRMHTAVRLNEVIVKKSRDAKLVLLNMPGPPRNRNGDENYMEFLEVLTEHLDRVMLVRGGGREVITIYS
HSV augment: increases HSV replication in cells. 220,000 compounds, 0.005% hits. HSV replication augmentation in cells, fold increase. maximum fold increase; in the data active = maximum fold increase above about 1.5; tested in PC3 cells
STAT3 activator: increases IL-6 driven STAT3 reporter signal; U3A cells, IL-6 STAT3-luciferase reporter, luminescence; 100% = signal with IL-6 EC80 alone; 190,000 compounds, 0.91% hits; activation (% of control), % at 5.6 µM; AID 871;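 active = activation above the screen-wide mean of compound activation plus 3 SD, cut at about 130% in these data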;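 note: 0% = background luminescence of wells with medium and substrate only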
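Material: human U3A cells carrying STAT3-luciferase construct. Measured by: reporter luminescence signal. Timing: compound 1 h, then IL-6 6 h at 37 °C.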
STAT1 blocker: STAT1 signaling inhibition; 200,000 compounds, 0.35% hits; NIH 3T3 STAT1-luciferase reporter, IFN-gamma, luminescence; inhibition, % at 5.5 µM;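 active = inhibition above a set limit, the mean inhibition across all tested compounds plus 3 SD, cut at about 34% in these data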;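 note: 0% = IFN-gamma with DMSO and 100% = IFN-gamma with 300 µM nifuroxazide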
STAT1 activator: STAT1 signaling activation | activation (% of control), % at 5.5 µM | 200,000 compounds, 2.6% hits | NIH 3T3 STAT1-luciferase reporter, IFN-gamma, luminescence; 100% = IFN-gamma alone, no compound;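 active = activation above the screen-wide mean activation plus 3 SD, cut at about 130% in these data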;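 note: raw ratio to IFN-gamma control signal so 100% means no change and 0% no light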
* marks the source's active call; other numbers are inactive results; i = inactive; . = not tested or not shown.

SMILES	STAT3 blocker	Cl transport mod	HSV augment	STAT3 activator	STAT1 blocker	STAT1 activator
CCOC(=O)C1=NNC2(c3ccc(C)cc3)C(=O)N(c3ccc(Cl)cc3)C(=O)C12 (stereo unspecified)	1	0.088	i	99	12	89
COc1cc(/C=C2\SC(=S)N(Nc3ccccc3)C2=O)cc(OC)c1OC	14	0.6	i	95	-1	101
Nc1ccc2oc3ccccc3c2c1	3	-0.62	i	97	-7	106
COC(=O)c1sc2nc3c(cc2c1N)COC(C)(C)C3	3	-0.47	i	98	-48	142*
O=C(Nc1ccccc1-c1nnc(SCc2ccccc2Cl)o1)c1ccccc1	17	-0.043	i	91	3	97
CC(C)c1cc(CNC(=O)CC2C(=O)NCCN2CC2CCCCC2)on1 (stereo unspecified)	-1	0.12	i	104	-7	104
Cc1[nH]c2ccccc2c1N=Nc1ccccc1C(=O)O	-42	-1.2	i	135*	8	93
CCOCCCN(Cc1cc2cc(C)cc(C)c2[nH]c1=O)C(=O)N(CC)CC	2	0.48	i	103	-4	104
Cc1csc(NC(=O)c2ccc(S(C)(=O)=O)cc2)n1	-7	0.17	i	107	-34	130*
COc1cc(Cl)c(C)cc1NC(=O)CNC(C)c1ccccc1OC (stereo unspecified)	8	-0.22	i	97	4	96
COc1ccc(C(=O)NCCSc2ccccn2)cc1	15	0.18	i	91	-60	153*
CCOc1cccc(C(=O)Nc2nc(-c3ccc(S(=O)(=O)N4CCOCC4)cc3)cs2)c1	34	.	i	73	35*	69
Cc1cnc(NC(=O)CCCSc2nc3ccccc3s2)s1	-31	-0.6	i	135*	1	99
CCOC(=O)c1ccc(-c2ccc(/C=C(\C#N)C(=O)NCC3CCCO3)o2)cc1 (stereo unspecified)	-38	-0.32	i	135*	-4	104
Cc1ccc2c(c1)nnn2C1CCN(C(=O)c2ccccc2F)CC1	6	0.3	i	101	11	89
Cc1ccc(-c2csc3nc[nH]c(=S)c23)cc1	-3	50*	i	100	0	103
CC1(C)Cc2c(sc3[nH]c(=S)n(Cc4ccccc4)c(=O)c23)CO1	4	81*	i	98	2	98
COc1cc(O)sc1C=Nc1ccc(Cl)cc1	-20	0.48	i	119	-35	132*
CNC(=O)CNC(=O)Nc1ccc(Cl)c(Cl)c1	7	0.7	i	103	-7	105
O=C(O)c1cccc(NC(=S)N/N=C/c2cccc(O)c2)c1	60*	-2.4	i	51	43*	59
Clc1ccccc1-c1nnc(CNC2CC2)o1	-4	0.26	i	105	-9	109
O=C(c1ccc(N2CCN(S(=O)(=O)c3ccccc3)CC2)c([N+](=O)[O-])c1)N1CCOCC1	-14	-0.011	i	110	1	99
CS(=O)(=O)N(Cc1ccc(Cl)cc1)c1ccc(C(=O)N/N=C/c2cc3ccccc3nc2Cl)cc1	6	-0.63	i	94	9	91
CCC(=O)N1CCN(c2ccccc2NC(=O)COc2cccc(C)c2)CC1	9	13*	i	95	16	85
COC(=O)N/N=C/c1cn(CC(C)COc2ccccc2)c2ccccc12 (stereo unspecified)	1	-0.2	i	101	6	95
SMILES	STAT3 blocker	Cl transport mod	HSV augment	STAT3 activator	STAT1 blocker	STAT1 activator
O=C(O)c1cn(-c2ccccc2)nc1-c1ccc(Cl)cc1	3	-3.8*	i	100	-3	96
O=C(Cn1cc(SCc2cccc(Cl)c2)c2ccccc21)N1CCOCC1	-14	0.02	i	114	-7	106
COc1ccc(-n2c3c(c(=O)[nH]c2=O)C(NC(=O)c2ccncc2)(C(F)(F)F)C(=O)N3)cc1 (stereo unspecified)	23	-0.69	i	88	5	94
CC(=O)c1ccc(-c2nc3ccccc3n2C)o1	15	0.93	i	90	-32	130*
CC(C)(C)NC(=O)C(=O)NNC(=O)COc1ccccc1	3	4.4	i	101	-1	101
O=C(c1ccc(Cl)s1)N1CCc2ccccc21	-13	-1.6	i	112	-56	144*
CCOC(=O)c1c(-c2ccc(C)o2)csc1NC(=S)NC(=O)c1cccs1	-6	6.3*	i	103	-2	102
CC1CC1c1ccc(/C=C(\C#N)C(=O)Nc2cccc(Cl)c2Cl)o1 (stereo unspecified)	7	2.4	.	93	-11	110
O=C(CSc1nnc(-c2cccs2)o1)N1CCCCC1	-9	0.3	i	111	-28	125
CCn1c(=O)cc(SCC(=O)NCC2CCCO2)c2ccccc21 (stereo unspecified)	6	.	i	99	0	100
Cc1ccc(NCC(=O)N/N=C/c2c[nH]c3ccccc23)cc1	11	0.24	i	95	3	97
N/C(=N\OC(=O)c1ccc(Br)cc1)c1ccncc1	12	-0.048	i	92	-46	143*
COc1ccc(NC(=O)c2ccc(-c3ccccc3Cl)o2)cc1	-7	-0.57	i	104	-33	130*
Cc1cc(N(CCO)CCO)ccc1C(c1ccc(N(CCO)CCO)cc1C)c1ccccc1Cl	4	-0.038	i	98	-6	105
CC(=O)Nc1ccc(C(=O)OCCC(C)C)cc1	6	-1.1	i	97	-32	129*
O=c1c2ccccc2ncn1CCCOc1ccccc1[N+](=O)[O-]	-1	0.57	i	101	-32	129*
C/C(=N\Nc1cccc(C(F)(F)F)c1)c1ccc(O)cc1	9	-0.4	i	99	22	78
CC/C(=N\NC(=O)c1c[nH]c2ccccc12)c1cccs1	-12	-1.9	i	115	-41	136*
CC(C(=O)N1CCc2ccccc2C1)N1C(=O)c2ccccc2C1=O (stereo unspecified)	.	-0.21	i	.	.	.
C=C(C)Cn1c(CCNC(=O)CCC)nc2ccccc21	12	0.3	i	94	-6	104
N#Cc1nc(Cc2cccc3ccccc23)oc1N1CCC(C(N)=O)CC1	-6	-7.4*	i	108	3	98
c1ccc(Nc2nc(-c3cccnc3)cs2)nc1	18	.	i	88	-49	144*
Cc1cccc2c(N)c3c(nc12)CCCC3 (tested in a mixture with another compound)	-8	.	i	109	-22	118
NC(=O)c1cccnc1Nc1cccc([N+](=O)[O-])c1	-10	1.5	i	112	-39	134*
O=[N+]([O-])c1cccnc1N/N=C/c1ccccc1O	9	1.1	i	93	-34	130*
CCOc1cc(-c2nc3ccccc3s2)ccc1O	.	.	i	.	.	.
O=C(c1cc([N+](=O)[O-])ccc1N1CCCCC1)N1CCc2ccccc21	-1	-1.5	i	106	3	97
Cc1ccc(-n2c(CSc3nc(C)cc(C)n3)nnc2SCC(=O)NCc2ccco2)cc1	8	-0.19	i	101	1	99
CC1CCCC(C)N1C(=O)CSc1nnc(-c2cccs2)o1 (stereo unspecified)	2	0.49	i	101	-51	147*

Assay outcomes (PubChem)
